Laboratory results taken from ChEMBL document CHEMBL1125270, “Renin inhibitors containing esters at the P2-position. Oral activity in a derivative of methyl aminomalonate” (J Med Chem, 1991).

Each molecule was assayed against Chymotrypsinogen A (Bos taurus) (UniProt P00766) (assay: % degradation to Chymotrypsinogen proteolysis at 30 mins.). Conditions: not given.
Summary of the method: (§1)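 Bovine chymotrypsin in buffered solution at pH 6.9, following a previously established method. Test compound was incubated with the enzyme, and the percent of compound degraded was read at 15 or 30 min.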

Row | Degradation | SMILES
1 | 70% | CC(C)C[C@@H](O)[C@H](O)[C@H](CC1CCCCC1)NC(=O)C(NC(=O)[C@H](Cc1ccccc1)NS(=O)(=O)N1CCOCC1)C(=O)OC(C)C (stereo partly drawn)
2 | 100% | COC(=O)C(NC(=O)[C@H](Cc1ccccc1)NS(=O)(=O)N1CCOCC1)C(=O)N[C@@H](CC1CCCCC1)[C@@H](O)[C@H](O)CC(C)C (stereo in doubt; 4) [listing 1 of 2 here]
3 | 65% | C=CCOC(=O)C(NC(=O)[C@H](Cc1ccccc1)NS(=O)(=O)N1CCOCC1)C(=O)N[C@@H](CC1CCCCC1)[C@@H](O)[C@H](O)CC(C)C (stereo partly drawn)
4 | 15% | CCCCCCOC(=O)C(NC(=O)[C@H](Cc1ccccc1)NS(=O)(=O)N1CCOCC1)C(=O)N[C@@H](CC1CCCCC1)[C@@H](O)[C@H](O)CC(C)C (stereo partly drawn)

Each molecule was assayed against T1, Cathepsin D (Bos taurus, UniProt P80209) (assay: Inhibitory concentration on Bovine Cathepsin D). Conditions: not given.
T1 sequence (P80209 whole entry): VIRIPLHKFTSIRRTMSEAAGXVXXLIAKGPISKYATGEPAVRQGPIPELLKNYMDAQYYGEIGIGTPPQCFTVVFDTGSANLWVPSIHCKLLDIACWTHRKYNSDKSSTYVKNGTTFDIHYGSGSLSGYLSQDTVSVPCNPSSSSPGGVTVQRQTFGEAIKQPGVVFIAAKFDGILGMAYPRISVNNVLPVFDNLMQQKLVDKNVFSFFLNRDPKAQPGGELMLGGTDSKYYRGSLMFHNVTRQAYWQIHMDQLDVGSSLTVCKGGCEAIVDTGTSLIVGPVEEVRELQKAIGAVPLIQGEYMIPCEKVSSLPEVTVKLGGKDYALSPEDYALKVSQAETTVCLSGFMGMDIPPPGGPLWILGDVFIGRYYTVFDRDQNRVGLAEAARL
Summary of the method: (§2)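 Bovine cathepsin D hydrolysing twice-crystallised bovine hemoglobin at pH 3.2 and 37 °C, run in duplicate. Net absorbance at 280 nm was read in acid-precipitated supernatants and compared with uninhibited controls. IC50 came from nonlinear regression over six inhibitor concentrations.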

Row | IC50 | SMILES
5 | 24 nM | CSC[C@H](NC(=O)[C@H](Cc1ccccc1)NC(=O)N1CCOCC1)C(=O)N[C@@H](CC1CCCCC1)[C@@H](O)C(=O)OC(C)C
6 | 515 nM | COC(=O)C(NC(=O)[C@H](Cc1ccccc1)NS(=O)(=O)N1CCOCC1)C(=O)N[C@@H](CC1CCCCC1)C(=O)C(F)(F)C(=O)NCCN1CCOCC1 (stereo partly drawn)
7 | 1300 nM | CCCCNC(=O)[C@@H](C[C@H](O)[C@H](CC1CCCCC1)NC(=O)[C@H](Cc1c[nH]cn1)NC(=O)[C@H](Cc1ccccc1)CS(=O)(=O)C(C)(C)C)C(C)C
8 | > 1000 nM | COC(=O)C(NC(=O)[C@H](Cc1ccccc1)NS(=O)(=O)N1CCOCC1)C(=O)N[C@@H](CC1CCCCC1)[C@@H](O)CC(=O)NCCN1CCOCC1 (stereo partly drawn)
9 | > 1000 nM | COC(=O)C(NC(=O)[C@H](Cc1ccccc1)NS(=O)(=O)N1CCOCC1)C(=O)N[C@@H](CC(C)C)[C@@H](O)CC(=O)NCCN1CCOCC1 (stereo partly drawn)

The molecules below were run against T2, Renin (Homo sapiens, UniProt P00797) (assay: Inhibitory concentration against human renin). Conditions: not given.
T2 sequence (P00797 whole entry): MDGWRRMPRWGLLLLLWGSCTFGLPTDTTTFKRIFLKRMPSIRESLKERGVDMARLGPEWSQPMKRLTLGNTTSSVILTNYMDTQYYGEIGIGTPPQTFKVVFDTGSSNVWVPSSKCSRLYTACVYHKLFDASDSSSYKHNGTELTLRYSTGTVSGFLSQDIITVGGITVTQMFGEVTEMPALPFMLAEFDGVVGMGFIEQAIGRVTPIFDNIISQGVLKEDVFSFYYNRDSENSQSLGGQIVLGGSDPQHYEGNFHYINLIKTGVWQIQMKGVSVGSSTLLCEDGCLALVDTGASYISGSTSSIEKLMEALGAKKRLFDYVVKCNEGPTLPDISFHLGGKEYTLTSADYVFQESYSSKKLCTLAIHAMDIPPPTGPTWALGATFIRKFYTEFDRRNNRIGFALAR

Row | IC50 | SMILES
10 | 130 nM | COC(=O)C(NC(=O)[C@H](Cc1ccccc1)NS(=O)(=O)N1CCOCC1)C(=O)N[C@@H](CC(C)C)[C@@H](O)CC(=O)NCCN1CCOCC1 (stereo partly drawn)

Each molecule was assayed against Renin (Macaca fascicularis) (assay: Inhibition of monkey plasma renin). Conditions: not given.

Row | IC50 | SMILES
11 | 0.68 nM | CC(C)C[C@@H](O)[C@H](O)[C@H](CC1CCCCC1)NC(=O)C(NC(=O)[C@H](Cc1ccccc1)NS(=O)(=O)N1CCOCC1)C(=O)OC(C)C (stereo partly drawn)
12 | 0.18 nM | COC(=O)CC(NC(=O)[C@H](Cc1ccccc1)NS(=O)(=O)N1CCOCC1)C(=O)N[C@@H](CC1CCCCC1)[C@@H](O)[C@H](O)CC(C)C (stereo partly drawn)
13 | 1.4 nM | COC(=O)CCC(NC(=O)[C@H](Cc1ccccc1)NS(=O)(=O)N1CCOCC1)C(=O)N[C@@H](CC1CCCCC1)[C@@H](O)[C@H](O)CC(C)C (stereo partly drawn)
14 | 27 nM | CC(C)C[C@@H](O)[C@H](O)[C@H](CC1CCCCC1)NC(=O)C(NC(=O)[C@H](Cc1ccccc1)NS(=O)(=O)N1CCOCC1)C(=O)O (stereo partly drawn)
15 | 0.95 nM | C=CCOC(=O)C(NC(=O)[C@H](Cc1ccccc1)NS(=O)(=O)N1CCOCC1)C(=O)N[C@@H](CC1CCCCC1)[C@@H](O)[C@H](O)CC(C)C (stereo partly drawn)
16 | 15 nM | CCCCCCOC(=O)C(NC(=O)[C@H](Cc1ccccc1)NS(=O)(=O)N1CCOCC1)C(=O)N[C@@H](CC1CCCCC1)[C@@H](O)[C@H](O)CC(C)C (stereo partly drawn)

These molecules were tested against T1, Cathepsin D (assay: Inhibition of Bovine Cathepsin D.). Conditions: not given.
Summary of the method: as §2

Row | IC50 | SMILES
17 | 43 nM | CC(C)C[C@@H](O)[C@H](O)[C@H](CC1CCCCC1)NC(=O)C(NC(=O)[C@H](Cc1ccccc1)NS(=O)(=O)N1CCOCC1)C(=O)OC(C)C (stereo partly drawn)
18 | 27 nM | COC(=O)CC(NC(=O)[C@H](Cc1ccccc1)NS(=O)(=O)N1CCOCC1)C(=O)N[C@@H](CC1CCCCC1)[C@@H](O)[C@H](O)CC(C)C (stereo partly drawn)
19 | 46 nM | COC(=O)C(NC(=O)[C@H](Cc1ccccc1)NS(=O)(=O)N1CCOCC1)C(=O)N[C@@H](CC1CCCCC1)[C@@H](O)[C@H](O)CC(C)C (stereo in doubt; 4A)
20 | 30 nM | COC(=O)CCC(NC(=O)[C@H](Cc1ccccc1)NS(=O)(=O)N1CCOCC1)C(=O)N[C@@H](CC1CCCCC1)[C@@H](O)[C@H](O)CC(C)C (stereo partly drawn)
21 | 36 nM | COC(=O)C(NC(=O)[C@H](Cc1ccccc1)NS(=O)(=O)N1CCOCC1)C(=O)N[C@@H](CC1CCCCC1)[C@@H](O)[C@H](O)CC(C)C (stereo in doubt; 4) [listing 2 of 2 here]
22 | 310 nM | CC(C)C[C@@H](O)[C@H](O)[C@H](CC1CCCCC1)NC(=O)C(NC(=O)[C@H](Cc1ccccc1)NS(=O)(=O)N1CCOCC1)C(=O)O (stereo partly drawn)
23 | > 100 nM | C=CCOC(=O)C(NC(=O)[C@H](Cc1ccccc1)NS(=O)(=O)N1CCOCC1)C(=O)N[C@@H](CC1CCCCC1)[C@@H](O)[C@H](O)CC(C)C (stereo partly drawn)
24 | 77 nM | COC(=O)C(NC(=O)[C@H](Cc1ccccc1)NS(=O)(=O)N1CCOCC1)C(=O)N[C@@H](CC1CCCCC1)[C@@H](O)[C@H](O)CC(C)C (stereo in doubt; 4B)
25 | 100 nM | CCCCCCOC(=O)C(NC(=O)[C@H](Cc1ccccc1)NS(=O)(=O)N1CCOCC1)C(=O)N[C@@H](CC1CCCCC1)[C@@H](O)[C@H](O)CC(C)C (stereo partly drawn)
26 | > 1000 nM | COc1ccc(C[C@H](NC(=O)CC(C)(C)N)C(=O)N[C@@H](Cc2c[nH]cn2)C(=O)N[C@@H](CC2CCCCC2)[C@@H](O)[C@@H](O)CC(C)C)cc1

The molecules below were run against Chymotrypsinogen A (Bos taurus) (UniProt P00766) (assay: % degradation to Chymotrypsinogen proteolysis at 15 mins.). Conditions: not given.
Summary of the method: as §1

Row | Degradation | SMILES
27 | 89% | COC(=O)C(NC(=O)[C@H](Cc1ccccc1)NS(=O)(=O)N1CCOCC1)C(=O)N[C@@H](CC1CCCCC1)[C@@H](O)[C@H](O)CC(C)C (stereo in doubt; 4) [listing 1 of 2 here]

Each molecule was assayed on Monkey (assay: Maximum fall in mean arterial blood pressure expressed in mmHg following a 3 mg/kg intravenous dose in monkeys). Conditions: not given.

Row | SMILES | Blood pressure
28 | COC(=O)C(NC(=O)[C@H](Cc1ccccc1)NS(=O)(=O)N1CCOCC1)C(=O)N[C@@H](CC1CCCCC1)[C@@H](O)CC(=O)NCCN1CCOCC1 (stereo partly drawn) | 16 mmHg

What follows are molecules tested on Monkey (assay: Maximum fall in mean arterial blood pressure expressed in mmHg following a 30 mg/kg dose in monkeys.). Conditions: not given.
Assay type: functional, Cercopithecidae
Summary of the method: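 Conscious monkeys were dosed orally by gavage at 30 mg/kg in water/dimethylacetamide/Tween 80 (62.5:7.5:30), 2 mL/kg. Two models were used: high-renin normotensive (sodium restriction plus furosemide) or renal hypertensive (renal artery clipping). Mean arterial pressure was followed for 3 h, and the maximum fall in mmHg was recorded. N is given per compound.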

Row | SMILES | Blood pressure
29 | CC(C)C[C@@H](O)[C@H](O)[C@H](CC1CCCCC1)NC(=O)C(NC(=O)[C@H](Cc1ccccc1)NS(=O)(=O)N1CCOCC1)C(=O)OC(C)C (stereo partly drawn) | 16 mmHg
30 | COC(=O)CC(NC(=O)[C@H](Cc1ccccc1)NS(=O)(=O)N1CCOCC1)C(=O)N[C@@H](CC1CCCCC1)[C@@H](O)[C@H](O)CC(C)C (stereo partly drawn) | 3 mmHg
31 | COC(=O)CCC(NC(=O)[C@H](Cc1ccccc1)NS(=O)(=O)N1CCOCC1)C(=O)N[C@@H](CC1CCCCC1)[C@@H](O)[C@H](O)CC(C)C (stereo partly drawn) | 12 mmHg
32 | CSC[C@H](NC(=O)[C@H](Cc1ccccc1)NC(=O)N1CCOCC1)C(=O)N[C@@H](CC1CCCCC1)[C@@H](O)C(=O)OC(C)C | 9 mmHg
33 | COC(=O)C(NC(=O)[C@H](Cc1ccccc1)NS(=O)(=O)N1CCOCC1)C(=O)N[C@@H](CC1CCCCC1)C(=O)C(F)(F)C(=O)NCCN1CCOCC1 (stereo partly drawn) | 16 mmHg
34 | CCCCNC(=O)[C@@H](C[C@H](O)[C@H](CC1CCCCC1)NC(=O)[C@H](Cc1c[nH]cn1)NC(=O)[C@H](Cc1ccccc1)CS(=O)(=O)C(C)(C)C)C(C)C | 16 mmHg
35 | COc1ccc(C[C@H](NC(=O)CC(C)(C)N)C(=O)N[C@@H](Cc2c[nH]cn2)C(=O)N[C@@H](CC2CCCCC2)[C@@H](O)[C@@H](O)CC(C)C)cc1 | 8 mmHg

Same assay, conditions: 30 mg/kg

Row | SMILES | Blood pressure
36 | COC(=O)C(NC(=O)[C@H](Cc1ccccc1)NS(=O)(=O)N1CCOCC1)C(=O)N[C@@H](CC1CCCCC1)[C@@H](O)[C@H](O)CC(C)C (stereo in doubt; 4A) | 18 mmHg
37 | COC(=O)C(NC(=O)[C@H](Cc1ccccc1)NS(=O)(=O)N1CCOCC1)C(=O)N[C@@H](CC1CCCCC1)[C@@H](O)[C@H](O)CC(C)C (stereo in doubt; 4) [listing 2 of 2 here] | 22 mmHg
38 | COC(=O)C(NC(=O)[C@H](Cc1ccccc1)NS(=O)(=O)N1CCOCC1)C(=O)N[C@@H](CC1CCCCC1)[C@@H](O)[C@H](O)CC(C)C (stereo in doubt; 4B) | 14 mmHg
